Test results published in ChEMBL document CHEMBL4351031, “The development of 2-acetylphenol-donepezil hybrids as multifunctional agents for the treatment of Alzheimer's disease” (Bioorg Med Chem Lett, 2019).
Activity calls are given as the source filed them. The rule behind the calls is not given here.

Tests used:
[1] = Selectivity index, ratio of IC50 for equine serum BuChE using S-butyrylthiocholine chloride as substrate to IC50 for electric eel AChE using acetylthiocholine iodide as substrate by Ellman's method
How it was run: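 Selectivity index is IC50(eqBuChE)/IC50(EeAChE). Both IC50s come from the modified Ellman method, using Electrophorus electricus AChE and equine serum BuChE. Each IC50 is the mean of three independent experiments, each run in triplicate.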

[2] = target: T1, Amine oxidase [flavin-containing] B (Homo sapiens, UniProt P27338); assay: Inhibition of human recombinant MAO-B using kynuramine as substrate measured after 30 mins by fluorimetric assay
T1 sequence (P27338 whole entry): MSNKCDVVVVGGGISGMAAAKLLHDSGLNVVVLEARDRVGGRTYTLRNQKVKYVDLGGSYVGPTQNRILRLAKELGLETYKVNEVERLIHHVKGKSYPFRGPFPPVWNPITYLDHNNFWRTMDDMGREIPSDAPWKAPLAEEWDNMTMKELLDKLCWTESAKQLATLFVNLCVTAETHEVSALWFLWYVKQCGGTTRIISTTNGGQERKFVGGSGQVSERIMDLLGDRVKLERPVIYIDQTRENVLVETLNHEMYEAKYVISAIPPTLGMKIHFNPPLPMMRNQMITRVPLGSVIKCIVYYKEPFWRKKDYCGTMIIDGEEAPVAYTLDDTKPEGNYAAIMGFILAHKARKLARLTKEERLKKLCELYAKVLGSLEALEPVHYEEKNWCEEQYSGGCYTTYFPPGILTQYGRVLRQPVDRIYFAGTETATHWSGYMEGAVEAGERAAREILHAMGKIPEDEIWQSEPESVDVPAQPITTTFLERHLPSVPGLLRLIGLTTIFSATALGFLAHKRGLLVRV

Cholinesterase = Cholinesterase (Equus caballus, UniProt P81908); assay: Inhibition of equine serum BuChE using S-butyrylthiocholine chloride as substrate incubated for 15 mins by Ellman's method
Sequence of Cholinesterase (P81908 whole entry): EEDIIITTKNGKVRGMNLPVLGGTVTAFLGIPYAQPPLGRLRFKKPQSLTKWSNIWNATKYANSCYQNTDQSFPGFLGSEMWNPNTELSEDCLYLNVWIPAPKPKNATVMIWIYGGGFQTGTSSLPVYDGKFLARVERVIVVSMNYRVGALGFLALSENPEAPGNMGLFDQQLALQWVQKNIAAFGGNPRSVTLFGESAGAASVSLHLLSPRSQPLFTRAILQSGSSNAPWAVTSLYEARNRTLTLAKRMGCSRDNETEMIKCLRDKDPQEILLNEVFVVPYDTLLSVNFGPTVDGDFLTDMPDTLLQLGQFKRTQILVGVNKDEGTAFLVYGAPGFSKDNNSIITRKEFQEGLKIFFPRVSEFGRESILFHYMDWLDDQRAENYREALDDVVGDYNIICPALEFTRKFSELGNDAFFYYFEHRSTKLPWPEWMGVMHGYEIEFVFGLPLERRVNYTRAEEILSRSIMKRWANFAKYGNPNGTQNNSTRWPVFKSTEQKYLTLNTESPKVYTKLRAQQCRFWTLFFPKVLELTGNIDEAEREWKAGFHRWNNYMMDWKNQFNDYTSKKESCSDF
How it was run: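 Modified Ellman method using equine serum BuChE. […] Values are the mean of three independent experiments, each run in triplicate, with SD.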

[3] = target: T2, Amine oxidase [flavin-containing] A (Homo sapiens, UniProt P21397); assay: Inhibition of human recombinant MAO-A using kynuramine as substrate measured after 30 mins by fluorimetric assay
T2 sequence (P21397 whole entry): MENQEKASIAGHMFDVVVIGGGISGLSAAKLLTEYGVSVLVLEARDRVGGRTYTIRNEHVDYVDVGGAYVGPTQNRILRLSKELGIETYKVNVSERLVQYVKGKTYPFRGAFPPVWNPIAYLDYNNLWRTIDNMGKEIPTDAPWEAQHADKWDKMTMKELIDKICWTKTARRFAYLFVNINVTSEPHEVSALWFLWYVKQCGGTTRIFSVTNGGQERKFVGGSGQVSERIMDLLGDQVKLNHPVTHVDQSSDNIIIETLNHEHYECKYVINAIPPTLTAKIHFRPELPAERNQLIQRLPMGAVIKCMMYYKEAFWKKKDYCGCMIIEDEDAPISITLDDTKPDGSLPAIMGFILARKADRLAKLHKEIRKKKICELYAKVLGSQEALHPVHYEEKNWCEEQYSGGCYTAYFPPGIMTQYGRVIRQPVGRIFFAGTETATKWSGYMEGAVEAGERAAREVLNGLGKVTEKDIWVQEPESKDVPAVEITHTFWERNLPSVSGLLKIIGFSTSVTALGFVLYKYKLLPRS
How it was run: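 Recombinant human MAO-A inhibition measured by a fluorimetric assay. Each value is the mean of three independent experiments, each run in triplicate, with SD reported.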

Acetylcholinesterase = Acetylcholinesterase (Electrophorus electricus, UniProt O42275); assay: Inhibition of electric eel AChE using acetylthiocholine iodide incubated for 15 mins as substrate by Ellman's method
Sequence of Acetylcholinesterase (O42275 whole entry): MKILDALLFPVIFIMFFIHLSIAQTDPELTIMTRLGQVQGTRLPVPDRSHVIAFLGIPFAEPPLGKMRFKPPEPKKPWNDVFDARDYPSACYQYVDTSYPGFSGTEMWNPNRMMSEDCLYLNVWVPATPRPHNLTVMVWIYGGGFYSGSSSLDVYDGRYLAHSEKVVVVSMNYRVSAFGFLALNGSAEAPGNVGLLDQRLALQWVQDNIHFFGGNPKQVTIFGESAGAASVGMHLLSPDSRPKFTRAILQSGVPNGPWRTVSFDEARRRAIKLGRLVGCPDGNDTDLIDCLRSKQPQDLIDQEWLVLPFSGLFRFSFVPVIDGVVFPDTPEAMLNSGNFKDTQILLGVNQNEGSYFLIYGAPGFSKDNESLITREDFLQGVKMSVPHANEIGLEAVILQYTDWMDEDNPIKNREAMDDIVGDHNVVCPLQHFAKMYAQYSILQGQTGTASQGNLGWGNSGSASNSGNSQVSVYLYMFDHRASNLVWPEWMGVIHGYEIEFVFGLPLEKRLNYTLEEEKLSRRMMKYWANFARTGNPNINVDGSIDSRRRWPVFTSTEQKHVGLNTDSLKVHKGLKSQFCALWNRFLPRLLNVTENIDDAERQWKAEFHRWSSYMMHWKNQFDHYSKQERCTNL

MAO-A = target: T3, MAO-A (Homo sapiens, UniProt P21397); assay: Inhibition of human recombinant MAO-A using kynuramine as substrate at 10 uM measured after 30 mins by fluorimetric assay relative to control; details: probe kynuramine
T3 sequence (P21397 whole entry): T2 sequence (P21397 whole entry)

[4] = target: Cholinesterase (Equus caballus) (UniProt P81908); assay: Inhibition of equine serum BuChE using S-butyrylthiocholine chloride as substrate at 50 uM incubated for 15 mins by Ellman's method relative to control
Sequence of Cholinesterase (Equus caballus) (P81908 whole entry): as the sequence (P81908 whole entry) above

[5] = Metal chelating activity assessed as Cu2+-compound complex formation measured as red shift in absorption spectra at 37.5 uM measured after 30 mins in presence of 37.5 uM CuCl2 by UV-vis spectrophotometric analysis
[6] = target: Acetylcholinesterase (Electrophorus electricus) (UniProt O42275); assay: Mixed inhibition of electric eel AChE at 1.5 to 6 uM preincubated with enzyme for 15 mins followed by substrate addition using acetylthiocholine iodide as substrate by double reciprocal Lineweaver-Burk plot analysis
Sequence of Acetylcholinesterase (Electrophorus electricus) (O42275 24-633 limits assumed): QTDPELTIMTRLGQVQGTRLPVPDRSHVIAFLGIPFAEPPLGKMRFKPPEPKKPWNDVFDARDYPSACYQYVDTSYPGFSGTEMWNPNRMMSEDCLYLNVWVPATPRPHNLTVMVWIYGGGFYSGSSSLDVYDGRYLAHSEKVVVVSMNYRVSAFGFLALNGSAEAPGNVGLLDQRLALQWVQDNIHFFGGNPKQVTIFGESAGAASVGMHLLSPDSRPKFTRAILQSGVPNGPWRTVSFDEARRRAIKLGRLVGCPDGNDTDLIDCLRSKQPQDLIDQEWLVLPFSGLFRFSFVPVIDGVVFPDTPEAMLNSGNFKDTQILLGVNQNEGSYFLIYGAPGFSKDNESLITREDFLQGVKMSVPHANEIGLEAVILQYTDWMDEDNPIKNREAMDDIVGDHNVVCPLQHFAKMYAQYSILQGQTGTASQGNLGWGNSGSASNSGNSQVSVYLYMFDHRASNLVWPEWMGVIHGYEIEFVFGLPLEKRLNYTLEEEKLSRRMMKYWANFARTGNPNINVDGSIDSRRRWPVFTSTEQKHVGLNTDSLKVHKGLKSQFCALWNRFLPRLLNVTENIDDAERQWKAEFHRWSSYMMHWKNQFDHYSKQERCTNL

[7] = Permeability of the compound at 100 ug/ml measured after compound dilution in PBS/EtOH buffer (70:30) by PAMPA-BBB assay
[8] = Metal chelating activity assessed as Fe2+-compound complex formation at 37.5 uM measured after 30 mins in presence of 37.5 uM FeSO4 by UV-vis spectrophotometric analysis
[9] = Metal chelating activity assessed as Zn2+-compound complex formation at 37.5 uM measured after 30 mins in presence of 37.5 uM ZnCl2 by UV-vis spectrophotometric analysis
[10] = Metal chelating activity assessed as Al3+-compound complex formation at 37.5 uM measured after 30 mins in presence of 37.5 uM AlCl3 by UV-vis spectrophotometric analysis
[11] = Metal chelating activity assessed as mole fraction of the compound required for Cu2+ -compound complex formation at stoichiometry ratio of 1:1 at 37.5 uM measured after 30 mins in presence of 3.75 to 93.75 uM CuCl2 by UV-vis spectrophotometric analysis
How it was run: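 Cu2+ complex stoichiometry determined by the molar ratio method. Ascending amounts of CuCl2 were added to the test compound, at a final concentration of 37.5 μM. Absorbance was plotted against mole fraction, and the stoichiometry was taken from the intersection of two fitted straight lines. The final Cu2+ concentration started at 3.75 μM.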

Row | Compound | Ratio IC50 [1] | IC50 [2] [µM] | IC50 (Cholinesterase) [µM] | IC50 (Acetylcholinesterase) [µM] | inhibition at 0.5 h, 10 µM (MAO-A) [%] | inhibition [4] [%] | also measured
1 | CC(=O)c1ccc(OCCCCCCN2CCc3ccccc3C2)cc1O | 3.5 | 26.9 | 32.6 | 9.2 |  |  | IC50 [3]: 21.2 µM
2 | CCN(CCCCCCCCCCCCOc1ccc(C(C)=O)c(O)c1)Cc1ccccc1 | 5 | 33.1 | 38.9 | 7.7 | < 10 |  | 
3 | CCN(CCCOc1ccc(C(C)=O)c(O)c1)Cc1ccccc1 | 2.6 | 14.9 | 18.7 | 7.2 | < 10 |  | 
4 | CC(=O)c1ccc(OCCCCCCCCCN2CCc3ccccc3C2)cc1O |  | 19.4 |  | 11.6 | < 10 | < 5 | 
5 | CC(=O)c1ccc(OCCCN2CCC(Cc3ccccc3)CC2)cc1O | 5.4 | 18.7 | 63.1 | 11.7 | < 10 |  | 
6 | CCN(CCCCCOc1ccc(C(C)=O)c(O)c1)Cc1ccccc1 | 7.1 | 29.8 | 37.2 | 5.2 | < 10 |  | 
7 | COc1cc2c(cc1OC)CN(CCCOc1ccc(C(C)=O)c(O)c1)CC2 | 5.7 | 13.8 | 57.9 | 10.1 | 8.1 |  | 
8 | CCN(CC)CCCOc1ccc(C(C)=O)c(O)c1 |  | 16.1 |  | 26.7 | < 10 | < 5 | 
9 | CC(=O)c1ccc(OCCCCCN2CCC(Cc3ccccc3)CC2)cc1O |  | 20.8 |  | 8.2 | < 10 | < 5 | 
10 | CC(=O)c1ccc(OCCCCCCCCCCN2CCC(Cc3ccccc3)CC2)cc1O |  | 21.6 |  | 9.2 | < 10 | 13.8 | 
11 | CC(=O)c1ccc(OCCCCCCCCCCN2CCN(Cc3ccccc3)CC2)cc1O |  | 17.3 |  | 6.9 |  | 15.1 | IC50 [3]: 19.8 µM
12 | CC(=O)c1ccc(OCCCCCN2CCc3ccccc3C2)cc1O |  | 15.2 |  | 7.5 | < 10 | < 5 | 
13 | CCN(CCCCOc1ccc(C(C)=O)c(O)c1)Cc1ccccc1 | 11.9 | 16.6 | 34.6 | 2.9 | < 10 |  | Activity [5]: Active; inhibition [6]: Active; Papp at 100 ug/ml [7]: 15.1 ×10⁻⁶ cm/s; Activity [8]: inactive; Activity [9]: inactive; Activity [10]: inactive; Ratio (mole fraction) [11]: 0.97
14 | COc1cc2c(cc1OC)CN(CCCCOc1ccc(C(C)=O)c(O)c1)CC2 | 3.5 | 15.7 | 56.4 | 15.9 | < 10 |  | 
15 | CC(=O)c1ccc(OCCCN2CCC(c3ccccc3)CC2)cc1O | 2.2 | 19.8 | 29.4 | 13.4 |  |  | IC50 [3]: 24.7 µM
16 | CC(=O)c1ccc(OCCCCCCCCCCCCN2CCC(Cc3ccccc3)CC2)cc1O |  | 25.8 |  | 9.5 | < 10 | < 5 | 
17 | CCN(CC)CCCCCCOc1ccc(C(C)=O)c(O)c1 |  | 22.1 |  | 16.3 | < 10 | < 5 | 
18 | CCN(CCCCCCCCCCOc1ccc(C(C)=O)c(O)c1)Cc1ccccc1 | 7.8 | 23.4 | 50.7 | 6.5 | < 10 |  | 
19 | CCN(CC)CCCCOc1ccc(C(C)=O)c(O)c1 |  | 22.2 |  | 20.9 | < 10 | < 5 | 
20 | CC(=O)c1ccc(OCCN2CCN(Cc3ccccc3)CC2)cc1O |  | 10.2 |  | 6.6 |  | 11.2 | Papp at 100 ug/ml [7]: 17.4 ×10⁻⁶ cm/s; IC50 [3]: 26.1 µM
21 | CC(=O)c1ccc(OCCN2CCC(Cc3ccccc3)CC2)cc1O |  | 22.8 |  | 16.5 | < 10 | < 5 | 
22 | CC(=O)c1ccc(OCCCCCCCCCN2CCC(Cc3ccccc3)CC2)cc1O |  | 27.9 |  | 8.5 | < 10 | < 5 | 
23 | CC(=O)c1ccc(OCCCCN2CCc3ccccc3C2)cc1O | 8.1 | 12.8 | 47.5 | 5.9 | 6.3 |  | 
24 | CCN(CCOc1ccc(C(C)=O)c(O)c1)Cc1ccccc1 |  | 13.8 |  | 18.9 | < 10 | < 5 | 
25 | CC(=O)c1ccc(OCCCN2CCc3ccccc3C2)cc1O |  | 16.7 |  | 8.9 | < 10 | < 5 | 
26 | CC(=O)c1ccc(OCCCCN2CCC(Cc3ccccc3)CC2)cc1O |  | 13.5 |  | 8.9 | < 10 | < 5 | 
27 | CC(=O)c1ccc(OCCCCCCN2CCC(Cc3ccccc3)CC2)cc1O | 9.4 | 15.8 | 66.9 | 7.1 |  |  | IC50 [3]: 22.1 µM
28 | CCN(CC)CCOc1ccc(C(C)=O)c(O)c1 |  | 11.7 |  | 35.2 | < 10 | < 5 | 
29 | CC(=O)c1ccc(OCCCCCCCCCCN2CCC(c3ccccc3)CC2)cc1O |  | 14.2 |  | 18.4 | < 10 | 0.8 | 
30 | CC(=O)c1ccc(OCCCCCCCCCN2CCN(Cc3ccccc3)CC2)cc1O | 2.9 | 21.6 | 19.8 | 6.7 |  |  | IC50 [3]: 19.7 µM
